Compound activity (PubChem BioAssay)
UPR CHOP act – apoptotic UPR (CHOP) activation | 0.34% of 330,000 active | activation, % at 10 µM | CHO-CHOP luciferase reporter, luminescence; percent of tunicamycin response over DMSO baseline;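 active = at 10 µM dose, activation of 40% or more, normalized to positive control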;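 also: 100% = tunicamycin at 10 µg/mL and 0% = DMSO alone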
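System: CHO CHOP reporter cells. Amount: 500 cells per well. Buffer or medium: F12 medium, 10% FBS. Compound dosing: one dose, 10 µM in 0.5% DMSO. Incubation: 6 h compound exposure at 37 °C after overnight seeding. Technique: Steady-Glo luciferase luminescence. Benchmarks: tunicamycin and DMSO controls.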
CHOP inh – blocks CHOP induction under ER stress; CHO-K1 CHOP-promoter luciferase, tunicamycin-induced, 15-18 h; inhibition, % at 10 µM; 3.8% of 220,000 active; AID 2732;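 active = compounds that reduced the stress-induced luciferase reporter signal by more than about 70% of percent inhibition, limit read from the data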;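 also: 0% = tunicamycin plus vehicle and 100% = wells without tunicamycin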
Dynein transport – blocks dynein driven cargo transport along microtubules; z-score, hits read low; 3617.4 mouse cells, GR-EGFP nuclear translocation imaging; test concentration mostly 20 µM; stimulated with dexamethasone, 1 µM; hits give low values; 0.47% of 220,000 active;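 active = plate z-score of nuclear minus cytoplasmic receptor signal below a set negative limit, without overly bright fluorescence or cell loss, cut at about -3.5 in these data, passing the limit was not always enough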;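 also: z-score of nuclear minus cytoplasmic ring GR-EGFP intensity difference per well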
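Buffer or medium – tet-free medium with charcoal-stripped serum · Signal – automated 10x imaging of fixed Hoechst-stained cells · Also added – dexamethasone agonist, 1.0 µM final, for 30 min · Incubation – induction 48 h, compound 1 h, agonist 30 min · Read-out – GR-EGFP nuclear translocation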
UPR XBP1 act – activators of adaptive arm of unfolded protein response (XBP1); CHO-XBP1 luciferase reporter, IRE1-XBP1 UPR activation, luminescence; percent of tunicamycin response, DMSO as zero; activation, % at 20 µM; 0.33% of 330,000 active;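 active = versus positive control, 20 µM dose yields 30% or more activation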;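 also: 100% = tunicamycin at 10 µg/mL and 0% = DMSO only wells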
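Material: CHO cell line with stable XBP1 luciferase reporter; schedule: 16-18 h cell attachment at 37 °C, then 6 h compound exposure; signal: glow luminescence from Steady-Glo reagent; medium: serum-containing F12 medium, 10% FBS; benchmarks: tunicamycin 10 µg/mL and vehicle-only wells; read-out: percent activation relative to tunicamycin reference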
B2AR ag – human beta-2 adrenergic receptor agonism by FAP | 0.43% of 340,000 active | P07550 | Am2.2-beta2AR cells, FAP receptor internalization, flow cytometry | response, % (no concentration beside the values);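 active = response above a set limit, near 3 SD of response in nonfluorescent compounds, cut at about 42% in these data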
Target sequence (P07550 whole entry, looked up): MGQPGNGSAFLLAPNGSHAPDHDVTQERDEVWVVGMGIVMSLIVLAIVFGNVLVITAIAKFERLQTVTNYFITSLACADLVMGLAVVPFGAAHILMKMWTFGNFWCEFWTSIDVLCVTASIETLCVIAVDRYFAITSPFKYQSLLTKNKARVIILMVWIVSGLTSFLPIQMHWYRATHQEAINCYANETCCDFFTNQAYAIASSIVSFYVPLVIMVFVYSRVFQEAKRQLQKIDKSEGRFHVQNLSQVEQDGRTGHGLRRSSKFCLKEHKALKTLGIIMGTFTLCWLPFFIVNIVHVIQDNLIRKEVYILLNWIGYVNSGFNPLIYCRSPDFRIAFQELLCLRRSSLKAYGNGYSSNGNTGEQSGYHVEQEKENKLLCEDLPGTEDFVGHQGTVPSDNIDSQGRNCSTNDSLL
p-CIP stab down – p/CIP protein destabilization | Q05BA5 | F442A p/CIP-EGFP cells, EGFP fluorescence, 16 h | decrease of EGFP signal, % at 10 µM | 0.01% of 290,000 active | AID 1984;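 active = EGFP signal decrease of at least 30% at 10 µM or well 3 SD below plate mean, unless failing retest; inactive = the rest, including hits failing retest or dose response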
An asterisk follows results filed as active; / = no result shown. Many of the other results were omitted from the sample, so hits are more common in it than they were.

SMILES	UPR CHOP act	CHOP inh	Dynein transport	UPR XBP1 act	B2AR ag	p-CIP stab down
CN(C(=O)COC(=O)c1cc2c(s1)CCCCC2)C1CCS(=O)(=O)C1 (stereo unspecified)	1	/	/	-2	-3	-8
Cc1ccc(NC(=O)COc2cccc(/C=C3\SC(=S)N(CCC(=O)O)C3=O)c2)cc1Cl	0	98*	-0.43	0	9	1
Cc1nn(C(=O)c2cccs2)c(N)c1-c1ccccc1	7	95*	-0.028	6	-17	15
Cc1ncc([N+](=O)[O-])n1CCO	1	11	0.21	-9	-1	-20
COc1ccccc1N=c1scc(-c2ccc3c(c2)NC(=O)CO3)n1CC1CCCO1 (stereo unspecified)	-3	49	0.84	2	7	-15
Cc1cc(C)c(S(=O)(=O)Nc2ccc3c(c2)CCC3)c(C)c1	5	84*	0.89	0	-8	-14
OCC1(CO)COC(/C=C/c2ccccc2)=N1	-1	/	/	0	-4	-8
CC(=O)Nc1ccc(OS(=O)(=O)c2ccc([N+](=O)[O-])cc2)cc1	-2	-8	-0.82	10	-5	-16
CCOP(=O)(OCC)C(Nc1ccccc1)c1ccc2c(c1)OCO2 (stereo unspecified)	0	/	/	-1	3	/
NC(=O)c1nc(C2CCCCC2)nc2c1[nH]c(=O)n2-c1ccc(F)cc1	0	89*	0.67	4	-12	-15
COc1cc(C(=O)OCC(=O)Nc2c(C)n(C)n(-c3ccccc3)c2=O)c([N+](=O)[O-])cc1OC	1	/	/	-2	-11	/
O=C(NCc1ccccc1Cl)c1cc(C(=O)C2CC2)c[nH]1	-2	/	/	-3	3	4
COCCCNC(=O)c1ccc2c(=O)n(Cc3ccc4c(c3)OCO4)c(=S)[nH]c2c1	-1	54	-0.83	4	1	-1
CCC(C)NCCOCCSc1ccc(Cl)cc1 (stereo unspecified)	0	-7	-0.86	1	6	8
CC(C)OC(=O)c1cc(NC(=S)Nc2ccc([N+](=O)[O-])cc2)cc(C(=O)OC(C)C)c1	29	75*	/	2	9	0
CCCc1cc(=O)[nH]c2nnc(SCC(=O)Nc3cc(C)on3)n12	0	/	/	1	-4	/
COc1ccc(C(CNC(=O)c2oc3ccc(Br)cc3c2C)N2CCCCC2)cc1 (stereo unspecified)	1	78*	-0.82	2	1	3
Cc1c(Cl)ccc2c(C(=O)NC(C)c3ccncc3)cc(-c3ccncc3)nc12 (stereo unspecified)	2	79*	0.18	4	/	5
CCOc1ccccc1NC(=O)CCn1nc(C)c(S(=O)(=O)N2CCCCC2)c1C	1	/	/	-5	-12	8
Nc1nc(-c2ccccn2)nc(N)c1Cc1c(F)cccc1Cl	17	71*	0.15	8	-10	-5
O=C(CN(C(=O)CCC(=O)Nc1nccs1)c1ccccc1F)NCC1CCCO1 (stereo unspecified)	-1	73*	-0.29	-2	-1	-7
COc1ccc(C(=O)Nc2ccc(NC(=O)c3ccccc3OC)nc2)cc1	3	/	/	6	9	-17
CC1=NN(c2ccccc2)C(=O)/C1=C/c1c(O)n(-c2ccc(F)cc2)[nH]c1=O	8	-23	-0.72	0	9	-24
Cc1c(Cl)c([N+](=O)[O-])nn1CCCC(=O)N(Cc1ccccc1)Cc1ccccc1	3	73*	1.4	-2	4	-15
CCN(c1ccccc1)S(=O)(=O)c1ccc(NCC2COc3ccccc3O2)nc1 (stereo unspecified)	2	85*	0.41	-1	11	-30
O=C(Nc1ccc(F)cc1)c1oc2ccccc2c1NC(=O)C1CCCC1	1	71*	-0.92	1	-7	-17
C=C1C(=O)C23CCC4C(C)(C(=O)OC)CCCC4(C)C2CCC1(O)C3 (stereo unspecified)	/	/	/	/	96*	/
COc1cc(/C=N/NC(=O)c2nnn(-c3nonc3N)c2C(C)C)ccc1OCc1ccccc1	8	/	/	1	14	-13
CCCCNC(=O)c1cccc2c(=O)c(C)c(-c3ccccc3)oc12	-1	8	0.28	-6	-17	3
